# High-throughput results (PubChem BioAssay)
# WT yeast gro inh = growth inhibition of WT yeast, mitochondrial fusion screen; mitochondrial fusion phenotypic screen, WT strain; inhibition, % at 10 µM; 190,000 tested, 2.1% active; AID 1362; in the data active = inhibition above about 58%; tested in S. cerevisiae
# G6PDH counter = counter-screen for G6PDH assay hits: L. mesenteroides G6PDH inhibition. Purified L. mesenteroides G6PDH, diaphorase/resazurin coupled fluorescence, 45 min. AID 1020. inhibition, % at 5 µM. 200,000 tested, 0.12% active
# L major viab = inhibitors of Leishmania major promastigote growth | Leishmania major promastigotes, resazurin fluorescence viability | inhibition, % at 10 µM | 200,000 tested, 9% active | AID 1063;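 also: promastigotes grown with compound for 44 hours at 28 °C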
# Diaphorase act = activates diaphorase or chemically reduces, flagging diaphorase assay artifacts | Diaphorase/resazurin coupled assay, resorufin fluorescence, 16 min; hits give high values; 1 = vehicle wells, 0 = NADH-free wells | 190,000 tested, 0.005% active | activation factor at 20 µM;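 active = diaphorase activity raised at least twofold by the compound at 20 µM; inactive = activation factor below 2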
#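 Assay system: Purified diaphorase enzyme from Clostridium kluyveri | Amount: Enzyme 0.07 U/mL final | Dosing: Compound 20 µM once, DMSO 1% | Timing: 16 min reaction at room temperature | Detection: Fluorescence, excitation 544 nm and emission 590 nm | Evaluation: Higher resorufin formation from activation or reduction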
# Diaph inh CS = counter-screen for diaphorase-based assays: diaphorase inhibitors and chemical oxidizers; 190,000 tested, 0.69% active; diaphorase resazurin-to-resorufin fluorescence, NADH, 16 min; bacterial (C. kluyveri) enzyme, not human; inhibition, % at 20 µM;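 active = primary screen inhibition at 20 µM above a set limit, cut at about 50% in these data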;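 also: plate controls were DMSO with full reaction for no effect and wells lacking NADH for full effect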
#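 Test system: bacterial diaphorase enzyme (C. kluyveri); Quantity: 0.14 U/mL diaphorase, enzyme working solution; Times: reaction incubation of 16 min at room temperature; Measured by: fluorescence of resorufin formed from resazurin, Ex 544/Em 590 nm; Benchmarks: positive control minus NADH, DMSO neutral control.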
# Active calls of the source: *; . = no result shown. An excerpt weighted towards active compounds, which were near 11% of everything screened. Rule as the data show it, unless noted: active = inhibition above about 50%; inactive = the rest.
SMILES,WT yeast gro inh,G6PDH counter,L major viab,Diaphorase act,Diaph inh CS
CC(C)c1cc(NC(=O)CSc2nnc(-c3ccccc3F)n2C)on1,-2,-4,2,0.9,10
C/C(N)=C(/C#N)C(=O)CSc1nnc(Nc2ccccc2C)s1,-9,12,0,0.9,9
O=C1S/C(=C\c2ccc(O)c([N+](=O)[O-])c2)C(=O)N1c1ccccc1Cl,80*,10,-4,1.1,-6
Cc1onc(-c2ccccc2Cl)c1C(=O)N1CCCCC1C(=O)O (configuration not stated),9,6,-2,0.9,14
CC(=O)c1ccc(N/N=C(/C(N)=O)C2=NC(C)(C)Cc3ccccc32)cc1,2,15,32,0.7,26
COC(=O)N/N=C/c1ccc(-c2cc(Cl)cc(Cl)c2)o1,4,0,13,0.9,12
Fc1ccc(C2=Nn3c(nnc3-c3n[nH]c4c3CCC4)SC2)cc1,11,3,51*,0.8,24
C=C(C)COc1ccc(-c2n[nH]c(C)c2Oc2ccccc2OC)c(O)c1,10,14,76*,0.8,16
Cc1ccc(-c2c(C(=O)N(C)Cc3ccccc3)oc(=O)c3ccccc23)cc1,67*,3,82*,1,3
Cc1ccc([N+](=O)[O-])cc1NC(=O)c1ccoc1C,-9,12,-10,1,4
CC(C(=O)Nc1sc2c(c1C(=O)NCC1CCCO1)CCC2)N1C(=O)c2ccccc2C1=O (configuration not stated),14,2,-2,0.8,22
Cc1c(/C=N/Nc2ccc(F)cc2)c(O)n(C)c(=O)c1C#N,45,26,60*,0.4,56*
Cc1c(Cl)cccc1N(CC(=O)NC1CCCCC1)S(C)(=O)=O,-30,-1,1,0.8,18
CC(COc1cccc2ccccc12)CN1CCN(C)CC1 (configuration not stated),1,6,83*,0.8,19
CCCCN(C)C(=O)c1nc2ccccn2c1CN1CCN(C/C=C/c2ccccc2)CC1,11,4,47,0.8,15
CCOC(=O)c1cnc2ccc(OC)cc2c1Nc1ccc2c(c1)OCCO2,77*,3,27,0.9,11
CCC(=O)NC(=S)Nc1cccc(NC(=O)c2ccccc2)c1,6,-4,-1,1,0
Cc1nc2ccc(Cl)cc2c(-c2ccccc2Cl)c1CC(=O)O,5,-3,24,0.9,8
COc1ccc(NC(=O)Cn2nnc(-c3ccccc3NS(=O)(=O)c3ccc(OC)cc3)n2)cc1,-10,-3,69*,0.8,16
CCCCOC(=O)C(C#N)c1nc2ccccc2nc1N1CCN(Cc2ccc3c(c2)OCO3)CC1 (configuration not stated),37,-3,69*,0.8,20
CCN(Cc1ccccc1)c1ccc(/C=N/NC(=S)NC(C)C)cc1,69*,-19,43,0.8,16
CN1CCC(OC(=O)c2ccc(Cl)cc2Cl)CC1,-16,5,96*,0.9,5
CN(c1ccccc1)c1nc(N2CCCC2)nc(-n2ccnc2)n1,-1,7,95*,0.9,10
COc1ccc(C)cc1NC(=O)c1ccccc1NS(=O)(=O)c1ccc(Cl)s1,84*,19,8,0.7,34
NC(=O)c1ccc(SCC(=O)NC2CCCCC2)c([N+](=O)[O-])c1,-14,3,8,0.9,8
SMILES,WT yeast gro inh,G6PDH counter,L major viab,Diaphorase act,Diaph inh CS
O=C(CSc1ccncc1)Nc1ccc2ccccc2c1,21,-2,91*,0.9,7
COc1ccc(-c2[nH]nc3oc(=O)c(CCO)c(C)c23)cc1,5,3,-5,1.1,-10
COc1ccc(C2(CNC(=O)c3ccc(OC)c([N+](=O)[O-])c3)CCCCC2)cc1OC,9,4,87*,0.9,13
Cc1nn(Cc2c(F)c(F)c(F)c(F)c2F)c(C)c1NC(=O)c1cccc(COc2ccc(Cl)cc2)c1,10,1,-2,1,5
O=C1C(C2=C(O)c3ccccc3C2=O)=Nc2ccccc21,3,56*,100*,0.9,10
CCCCNC(=O)C1C2C=CC(C2)C1C(=O)O (configuration not stated),-8,-7,-4,0.8,20
Cc1sc2nc(CSc3ccccc3)nc(N3CCN(C)CC3)c2c1C,17,12,98*,0.8,15
S=C(Nc1ccc2nc(-c3ccccn3)c(-c3ccccn3)nc2c1)N1CCCCCC1,-5,40,-3,0.7,28
Cc1ccc(C2=CSC3=NCCN23)c(C)c1,16,3,-6,1,2
Cc1cc(C(=O)CCl)c(C)n1-c1c(C)n(C)n(-c2ccccc2)c1=O,1,5,67*,1,-2
O=C(CN1CCN(Cc2ccccc2)CC1)Nc1cccc(S(=O)(=O)N2CCCCCC2)c1,4,2,79*,0.8,15
CCCn1c2c(c(=N)c3c1CCC3)CCCC2,10,5,100*,0.9,11
COc1ccc(-c2ncncc2-c2csc(C)n2)c(O)c1,6,29,5,0.8,16
Cn1c(SCc2ccc([N+](=O)[O-])cc2)nnc1-c1cccnc1,9,8,-3,0.8,17
Cc1nc2ccc(-c3nc4ccccc4o3)cc2[nH]1,3,2,72*,0.9,13
N#Cc1ccc(C(=O)N/N=C/c2cn(CC(=O)O)c3ccccc23)c(F)c1,2,1,58*,1,5
Cc1ccc(N(CC(=O)NC2CCC(C)CC2)S(=O)(=O)c2cccnc2)cc1 (configuration not stated),-1,7,67*,0.9,15
CC(C)CNC(=S)NC1CC2CCC(C1)N2Cc1ccccc1 (configuration not stated),4,5,88*,1,5
COc1ccccc1CNC(=O)C[n+]1ccccc1,-7,0,-2,0.9,14
